Only some compounds are listed: those with a hit (about 5.9% of all), similar ones and a draw of the others.
Rev-RRE block = HIV-1 Rev-RRE binding inhibitors, primary screen, biochemical, FRET, protein-RNA interaction. P05866. Rev peptide-RRE RNA binding. inhibition, % at 8 µM. hit rate 0.79% among 97,000. AID 704, 2007;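 active = inhibition above the screen-wide mean plus 3 SD, cut at about 35% in these data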;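 also: 0% = median DMSO wells and 100% = median Neomycin B control wells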
Target sequence (P05866 whole entry, looked up): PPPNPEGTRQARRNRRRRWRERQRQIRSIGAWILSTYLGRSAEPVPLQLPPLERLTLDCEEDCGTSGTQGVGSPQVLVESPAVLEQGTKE
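Test system: Cy5-tagged RRE RNA duplex with fluorescein-tagged Rev peptide | Read-out: % inhibition of FRET ratio versus controls | Probe or stimulus: Labelled Rev peptide | Incubation: 5 min RNA-compound premix plus 15 min binding step, 25 °C | Technique: FRET fluorescence readout | Benchmarks: DMSO low control, neomycin B high control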
Measles CPE = compounds protecting cells from measles virus cytopathic effect, primary screen, measles RdRp inhibitor project, single point, MLSMR library, absorbance. AID 841, 2007. protection (pct of control), % at 4 µM. Measles virus-infected cells, CPE protection. hit rate 1.5% among 140,000; in the data active = protection mostly above about 24%, no sharp cut-off; inactive = mostly below about 26%
Phagocytosis inh = inhibitors of macrophage phagocytosis, primary screen, imaging, J774A.1 cells, IgG beads. J774A.1 macrophage IgG-bead phagocytosis. inhibition, % at 5 µM. hit rate 0.07% among 110,000;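 active = inhibition above the mean of the plate negative controls plus 5 SD, cut at about 13% in these data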;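 also: phagocytic index as fraction of beads internalized from green versus red external bead signal; plate controls were DMSO negative control for no effect and cytochalasin-D positive control for full effect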
PTK2B oligo ant = antagonists of Pyk2 self-association, primary screen, Q293 cells, FERM NanoBiT luminescence, HTS. Protein-tyrosine kinase 2-beta (Homo sapiens), Q14289. stronger effect = lower value. z-score (the deposit names both 25 µM and 10 µM). hit rate 0.83% among 99,000. AID 1347419, 2020;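 active = Z-score of -3 or lower, scaled per plate to the spread of control and sample wells; inactive = z-score above -3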;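 also: negative z-score means lost luminescence so less FERM oligomerization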
Cav3 T inh = Cav3.2 calcium influx blockers – cell-based, Fluo-4 calcium fluorescence, FDSS, MLSMR library, primary screen; AID 449739, 2010; hit rate 4% among 100,000; Cav3.2-expressing cells; stronger effect = lower value; Voltage-dependent T-type calcium channel subunit alpha-1H (Homo sapiens), O95180; B-score at 10 µM;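 active = single-dose well whose peak fluorescence ratio is a statistical outlier from its plate by either plate-standardised score or position-corrected B-score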
DAT uptake mod = changed hDAT dopamine uptake under cocaine IC80, either direction, primary screen, cocaine antagonist project, cell-based, LLC-PK1 hDAT, [14C]-dopamine uptake, MLSMR | Sodium-dependent dopamine transporter (Homo sapiens), Q01959 | LLC-PK1 hDAT cells, [14C]-dopamine uptake with cocaine IC80; actives deviate in either direction | B-score at 10 µM | hit rate 1.3% among 110,000;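 active = Z score or B-score, a plate-position-corrected score, falls beyond the plate's 99.7% confidence bounds, in either direction; inactive = both scores lie inside the 99.7% bounds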;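 also: scored against the spread of the other compound wells on the same plate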
Target sequence (Q01959 whole entry, looked up): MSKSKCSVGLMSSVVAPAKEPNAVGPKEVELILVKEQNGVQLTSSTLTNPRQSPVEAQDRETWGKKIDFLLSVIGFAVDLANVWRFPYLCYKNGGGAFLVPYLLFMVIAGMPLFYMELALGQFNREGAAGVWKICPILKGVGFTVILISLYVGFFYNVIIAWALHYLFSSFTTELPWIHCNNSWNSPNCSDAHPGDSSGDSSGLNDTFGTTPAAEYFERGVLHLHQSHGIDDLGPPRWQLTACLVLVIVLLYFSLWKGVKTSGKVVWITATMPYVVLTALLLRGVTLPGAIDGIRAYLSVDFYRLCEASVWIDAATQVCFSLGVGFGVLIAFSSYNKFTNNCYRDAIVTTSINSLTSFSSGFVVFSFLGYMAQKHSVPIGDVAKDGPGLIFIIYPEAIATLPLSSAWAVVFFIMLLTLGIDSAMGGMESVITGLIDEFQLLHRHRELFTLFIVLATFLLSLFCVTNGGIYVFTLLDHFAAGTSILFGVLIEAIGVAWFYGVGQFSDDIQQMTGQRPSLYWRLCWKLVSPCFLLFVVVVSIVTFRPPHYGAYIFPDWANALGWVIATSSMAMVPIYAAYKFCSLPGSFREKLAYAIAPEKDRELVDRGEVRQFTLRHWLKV
* marks the source's active call; other numbers are inactive results; · = not tested or not shown.

SMILES | Rev-RRE block | Measles CPE | Phagocytosis inh | PTK2B oligo ant | Cav3 T inh | DAT uptake mod
Cn1c(NCc2ccccc2O)nc2ccccc21 | · | 28* | 1 | -0.8 | 1.3 | -0.26
CC(=O)N1CCc2cc(S(=O)(=O)NCCN3CCC(C)CC3)ccc21 | 3 | 38* | 0 | 0.77 | 1.1 | -0.54
Cc1ccc(-c2nn3c(C)nnc3s2)cc1NCc1c(F)cccc1Cl | 7 | 3 | 5 | -3.5* | -1.8 | 0.6
CC(=O)NCCN=Cc1sc2ccccc2c1O | 5 | 12 | · | -0.46 | 0.84 | -0.017
CCOC(=O)N1CCN(C(=O)c2ccccc2Oc2ccccc2)CC1 | -2 | 5 | 1 | -0.77 | · | 0.37
CCOC(=O)N1CCN(CCC(=O)Nc2cc([N+](=O)[O-])ccc2OC)CC1 | · | 5 | -6 | · | · | ·
C/C=C/C(=O)OCC(=O)Nc1cc([N+](=O)[O-])ccc1Cl | · | 5 | 3 | · | · | ·
Cc1cc(C)n(Cc2ccc(Cl)cc2Cl)c(=O)c1S(=O)(=O)c1ccccc1 | 16 | 3 | 0 | -0.75 | -4.3* | 0.62
COC(=O)Cn1c(=NC(=O)c2ccc(OC)c(OC)c2)sc2cc(OC)ccc21 | · | 9 | 2 | · | · | ·
COc1ccc(C2Nc3ccccc3C(=O)N2Cc2ccco2)cc1COc1ccc(NC(C)=O)cc1 (configuration not stated) | 1 | 7 | -1 | -0.13 | -0.061 | 1.3
CCOC(=O)c1ccc(NC(=O)C2CCN(S(=O)(=O)CC)CC2)cc1 | 4 | 6 | -2 | 0.73 | 0.82 | -7.3*
COc1ccc(OC)c(NC(=O)CSc2nnc(CCCO)n2-c2ccccc2)c1 | 0 | 24 | -1 | 0.63 | 0.63 | 2.9*
COc1ccccc1CN(Cc1nc2ccccc2c(=O)[nH]1)C(=O)Nc1cccc(C)c1 | 14 | 8 | 1 | -0.63 | -2.8 | 1.4
COc1ccc(NC(=O)CSc2nnc(C3CCCCC3)n2-c2ccccc2)cc1 | 8 | 7 | 2 | -0.89 | -6.1* | 0.18
CSCC[C@H](NC(=O)C1CCN(S(=O)(=O)c2ccc(C)cc2)CC1)C(=O)NC1CCS(=O)(=O)C1 (some centres not stated) | · | 7 | -1 | · | · | ·
O=C(COC(=O)/C=C/c1ccc2c(c1)OCO2)NC1CC1 | · | 26* | -2 | · | · | ·
Cc1ccc(C(=O)N/C(=C\c2cccs2)C(=O)NCc2ccncc2)cc1 | 6 | 47* | · | 0.03 | 0.27 | -0.3
COc1ccc(NC(=S)NC(NC(C)=O)C(Cl)(Cl)Cl)c([N+](=O)[O-])c1 (configuration not stated) | · | 36 | 0 | · | · | ·
Cc1nnsc1C(=O)Nc1cc(Cl)ccc1Cl | 4 | 8 | · | 0.17 | -0.62 | -1.2
O=C(c1cnn2c(C(F)(F)F)cc(-c3cccs3)nc12)N1CCN(C(c2ccccc2)c2ccccc2)CC1 | -3 | 2 | · | -1.4 | -4.2* | -0.17
Cc1ccc2ccc(C(Nc3ccccn3)c3ccccc3)c(O)c2n1 (configuration not stated) | 9 | 18 | 0 | · | -2.5 | -0.74
O=C(NC(=S)NCc1ccccc1)c1ccc2c(c1)OCO2 | · | 31* | -4 | · | · | ·
Cc1ccc(NC2=CC(=O)C(=O)c3ccccc32)cc1 | 4 | 37 | · | -1.9 | 1.3 | 1.1
COc1cccc(/C=N/NC(=O)CO/N=C(\C)c2cccs2)c1OC | 9 | 5 | · | -0.16 | · | 3.2*
COc1ccc(N=Cc2c(O)[nH]c3ccccc23)cc1 | -1 | 46* | · | -1.7 | 0.75 | 0.49
SMILES | Rev-RRE block | Measles CPE | Phagocytosis inh | PTK2B oligo ant | Cav3 T inh | DAT uptake mod
CS(=O)(=O)N(CC(=O)Nc1ccccc1Sc1ccccc1)C1CCCCC1 | 1 | 5 | 1 | -1 | -5.9* | -1.5
C[C@@H]1CC[C@@]2(O[C@@H](CCO)C[C@H](O)[C@H]2O)O1 | · | · | · | · | -0.21 | 0.12
CCOc1cc(/C=C2\CCCC(C(=O)C(F)(F)F)=C2O)ccc1O | · | 8 | -6 | · | · | ·
CCN(CC)C(=S)Nc1ccc([N+](=O)[O-])cc1 | · | 3 | 7 | · | · | ·
Cc1ccnn1CC(=O)N/N=C/c1ccc2c(c1)OCO2 | · | 5 | 2 | 0.78 | · | ·
CC1=C(C#N)C(=O)OC(C)(C)C1 | 43* | 9 | -5 | 0.73 | 0.035 | 0.76
Cc1ccccc1Nc1nc(N)nc(COC(=O)c2cccn2C)n1 | -1 | 4 | 0 | -0.99 | -0.18 | 0.67
CC(=O)c1cccc(NC(=O)COc2cc3oc(=O)c(CC(C)O)c(C)c3cc2Cl)c1 (configuration not stated) | · | 7 | 7 | · | · | ·
COc1ccc(-c2nnc(SCC(=O)N3CCc4ccccc4C3)o2)cc1 | 5 | 3 | 0 | 0.24 | -1.1 | 3.2*
CC(C)c1ccc(NC(=S)NCc2cccs2)cc1 | -9 | 5 | -1 | 0.59 | -6.3* | 1.9
CCN(CCNC(=O)c1ccc2nc(-c3ccccc3NC(C)=O)c(=O)[nH]c2c1)c1ccccc1 | -1 | 4 | -1 | · | 0.71 | 0.94
COc1ccc(NC(=O)CN2CCC(Cc3ccccc3)CC2)cc1S(=O)(=O)N1CCOCC1 | · | 16 | -7 | · | · | ·
COCCCNC(=S)NC(=O)c1ccc(C)cc1 | · | 9 | 0 | · | · | ·
O=S(=O)(c1cccc(-c2csc(-c3ccccc3)n2)c1)N1CCOCC1 | 1 | 2 | -1 | -1.8 | -0.49 | -0.34
CCn1c(=O)c(C(=O)CN2CCN(S(=O)(=O)c3cc(C)ccc3C)CC2)c(N)n(Cc2ccccc2)c1=O | · | 6 | · | · | · | ·
COc1ccc(C)cc1N(CC(=O)NC1CCCC1)C(=O)CCC(=O)Nc1cc(C)on1 | 8 | 10 | 1 | -0.42 | 0.046 | 1.9
Cc1ccccc1NC(=S)N(C)Cc1cn(C)c2ccccc12 | · | 4 | -13 | 0.09 | · | ·
Cc1ccccc1Cn1nc(C)c(NC(=O)c2noc3c2CC(C(C)(C)C)CC3)c1C (configuration not stated) | -5 | 10 | 2 | -2.4 | -4.7* | 0.22
CCn1c(CNc2ccc(Cl)cc2)nnc1SCc1ccc(C)cc1 | 2 | 11 | · | -0.42 | -3.8* | -0.5
COC(C[C@@H]1O[C@H]1C(=O)COCc1ccccc1)OC | · | · | · | · | 1.2 | -0.51
Cc1ccc(-n2ncc(C(=O)NCc3ccc4c(c3)OCO4)c2NC(=O)c2ccco2)cc1C | 9 | 0 | 3 | -1.4 | -6.2* | 0.41

From PubChem
